# Experiments:
# PBMC [1] = assay: Induction of apoptosis in human PBMC assessed as early apoptotic cells at 150 ug/ml after 24 hrs by propidium iodide staining-based flow cytometric method (reference value: 0.1%); type: cell-based
# B16-F1 [2] = assay: Induction of apoptosis in mouse B16-F1 cells assessed as necrotic cells at 283.90 uM after 72 hrs by propidium iodide staining-based flow cytometric method (reference value: 2.5%); type: functional
# PBMC [3] = assay: Induction of apoptosis in human PBMC assessed as necrotic cells at 400 ug/ml after 24 hrs by propidium iodide staining-based flow cytometric method (reference value: 1%); type: cell-based
# K562 = assay: Antiproliferative activity against human K562 cells after 72 hrs by MTT reduction assay; type: functional, cell-based; settings: K562, 72 h
# Outline: (§1)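 MTT reduction assay; adherent lines left to adhere overnight, suspension lines (HL-60, K562) seeded on the day. […] Incubation was 72 h at 37°C, with MTT added for the last 4 h. OD read at 545 nm (reference 690 nm). IC50 from 100(A0-A)/A0=50; means ± SD of 3 independent experiments.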
# B16-F1 [4] = assay: Induction of apoptosis in mouse B16-F1 cells assessed as late apoptotic cells at 283.90 uM after 72 hrs by propidium iodide staining-based flow cytometric method (reference value: 1.4%); type: functional
# PBMC [5] = assay: Induction of apoptosis in human PBMC assessed as early apoptotic cells at 600 ug/ml after 24 hrs by propidium iodide staining-based flow cytometric method (reference value: 0.1%); type: cell-based
# B16-F1 [6] = assay: Induction of apoptosis in mouse B16-F1 cells assessed as early apoptotic cells at 283.90 uM after 24 hrs by propidium iodide staining-based flow cytometric method (reference value: 0.5%); type: functional
# B16-F1 [7] = assay: Induction of apoptosis in mouse B16-F1 cells assessed as late apoptotic cells at 283.90 uM after 24 hrs by propidium iodide staining-based flow cytometric method (reference value: 0.9%); type: functional
# [8] = Antiproliferative activity against human FM3 cells after 72 hrs by MTT reduction assay; type: functional, cell-based; outline: as §1
# HCT-116 = assay: Antiproliferative activity against human HCT116 cells after 72 hrs by MTT reduction assay; type: functional, cell-based; settings: HCT-116, 72 h
# Outline: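 MTT reduction assay; adherent lines left to adhere overnight, suspension lines (HL-60, K562) seeded on the day. Incubation was 72 h at 37°C, with MTT added for the last 4 h.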
# B16-F1 [9] = assay: Induction of apoptosis in mouse B16-F1 cells assessed as necrotic cells at 283.90 uM after 24 hrs by propidium iodide staining-based flow cytometric method (reference value: 0.4%); type: functional
# HeLa = assay: Antiproliferative activity against human HeLa cells after 72 hrs by MTT reduction assay; type: functional, cell-based; outline: as §1
# PBMC [10] = assay: Induction of apoptosis in human PBMC assessed as late apoptotic cells at 400 ug/ml after 24 hrs by propidium iodide staining-based flow cytometric method (reference value: 0.6%); type: cell-based
# B16-F1 [11] = assay: Induction of apoptosis in mouse B16-F1 cells assessed as early apoptotic cells at 283.90 uM after 72 hrs by propidium iodide staining-based flow cytometric method (reference value: 0.4%); type: functional
# SK-BR-3 = assay: Antiproliferative activity against human SKBR3 cells after 72 hrs by MTT reduction assay; type: functional, cell-based; settings: SK-BR-3, 72 h; outline: as §1
# PBMC [12] = assay: Induction of apoptosis in human PBMC assessed as necrotic cells at 300 ug/ml after 24 hrs by propidium iodide staining-based flow cytometric method (reference value: 1%); type: cell-based
# PBMC [13] = assay: Induction of apoptosis in human PBMC assessed as early apoptotic cells at 400 ug/ml after 24 hrs by propidium iodide staining-based flow cytometric method (reference value: 0.1%); type: cell-based
# PBMC [14] = assay: Induction of apoptosis in human PBMC assessed as late apoptotic cells at 600 ug/ml after 24 hrs by propidium iodide staining-based flow cytometric method (reference value: 0.6%); type: cell-based
# B16-F1 [15] = assay: Antitumor activity against mouse B16-F1 cells allografted in C57BL/6 mouse assessed as tumor volume at 300 ug, ip administered every other day up to day 29 measured on day 29 post last dose (reference value: 2.83 cm'3); type: functional
# Outline: (§2)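 Male C57BL/6 mice, 6-8 weeks old, received 10^5 B16.F1 cells sc in the right flank on day 0. From day 11 (palpable tumors), 5 mice/group were randomized and given ip doses in 200 µL PBS every other day, 8 doses in total, up to day 29. Control group received PBS. Tumors were measured by caliper every two days; volume = 1/2(length × width²).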
# PBMC [16] = assay: Induction of apoptosis in human PBMC assessed as early apoptotic cells at 500 ug/ml after 24 hrs by propidium iodide staining-based flow cytometric method (reference value: 0.1%); type: cell-based
# B16-F1 [17] = assay: Induction of apoptosis in mouse B16-F1 cells assessed as necrotic cells at 283.90 uM after 48 hrs by propidium iodide staining-based flow cytometric method (reference value: 1%); type: functional
# PBMC [18] = assay: Induction of apoptosis in human PBMC assessed as late apoptotic cells at 500 ug/ml after 24 hrs by propidium iodide staining-based flow cytometric method (reference value: 0.6%); type: cell-based
# B16-F1 [19] = assay: Antitumor activity against mouse B16-F1 cells allografted in ip dosed C57BL/6 mouse assessed as tumor growth inhibition administered every other day up to day 29 measured on day 29 post last dose; type: functional, organism-based; outline: as §2
# HL-60 = assay: Antiproliferative activity against human HL60 cells after 72 hrs by MTT reduction assay; type: functional, cell-based; settings: HL-60, 72 h; outline: as §1
# PBMC [20] = assay: Induction of apoptosis in human PBMC assessed as necrotic cells at 500 ug/ml after 24 hrs by propidium iodide staining-based flow cytometric method (reference value: 1%); type: cell-based
# Mus musculus [21] = assay: In vivo induction of tumor-reactive immune response in C57BL/6 mouse allografted with mouse B16-F1 cells assessed as splenocyte-mediated mouse WEHI 164 cell lysis at 300 ug, ip administered every other day up to day 29 measured on day 29 post last dose by flow cytometric method (reference value: 1.2 to 1.6); type: functional
# Outline: (§3)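 Male C57BL/6 mice (6-8 wk) were injected sc in the right flank with 10⁵ B16.F1 cells in PBS on day 0. From day 11, when tumors were palpable, they received ip doses in 200 µL PBS every other day (8 doses; 5 mice/group). On day 29, splenocytes were co-cultured unstimulated with targets at E:T 100:1 for 6 h at 37°C. CD107a/b MFI was read by flow cytometry, 2 mice/group tested individually.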
# Mus musculus [22] = assay: In vivo induction of tumor-reactive immune response in C57BL/6 mouse allografted with mouse B16-F1 cells assessed as splenocyte-mediated mouse WEHI 164 cell lysis at 600 ug, ip administered every other day up to day 29 measured on day 29 post last dose by flow cytometric method (reference value: 1.2 to 1.6); type: functional; outline: as §3
# PBMC [23] = assay: Induction of apoptosis in human PBMC assessed as necrotic cells at 600 ug/ml after 24 hrs by propidium iodide staining-based flow cytometric method (reference value: 1%); type: cell-based
smiles,measurement,setting,value
C/C=C1/[C@H](O[C@@H]2O[C@H](CO)[C@@H](O)[C@H](O)[C@H]2O)OC=C(C(=O)OC)[C@H]1CC(=O)OCCc1ccc(O)c(O)c1 [OLEUROPEIN],Activity,PBMC [1],0.8%
same,Activity,B16-F1 [2],21.8%
same,Activity,PBMC [3],4.3%
same,IC50,K562,64.7 µM
same,Activity,B16-F1 [4],15.5%
same,Activity,PBMC [5],6.5%
same,Activity,B16-F1 [6],9.3%
same,Activity,B16-F1 [7],6.9%
same,IC50,[8],269 to 275 µM
same,IC50,HCT-116,182 to 185 µM
same,Activity,B16-F1 [9],2.1%
same,IC50,HeLa,265 to 276 µM
same,Activity,PBMC [10],3%
same,Activity,B16-F1 [11],22.5%
same,IC50,SK-BR-3,160 µM
same,Activity,PBMC [12],3.9%
same,Activity,PBMC [13],1.6%
same,Activity,PBMC [14],12.4%
same,Activity,B16-F1 [15],2.41 cm3
same,Activity,PBMC [16],3.1%
same,Activity,B16-F1 [17],4.2%
same,Activity,PBMC [18],6.3%
same,TGI,B16-F1 [19],Dose-dependent effect
same,IC50,HL-60,54.3 µM
same,Activity,PBMC [20],10.3%
same,Flu intensity,Mus musculus [21],1.1 - 1.3
same,Flu intensity,Mus musculus [22],2.5 - 2.7
same,Activity,PBMC [23],16.4%

# — ChEMBL document CHEMBL4130342, “New semi-synthetic analogs of oleuropein show improved anticancer activity in vitro and in vivo” (Eur J Med Chem, 2017)
